In the library only some 2.7% were active in any assay of this set; here they are far more common.
DENV2 CPE: inhibitors of DENV2 cytopathic effect | DENV2-infected cells, cytopathic effect rescue, plate reader | 1.7% of 350,000 active | CPE inhibition, % at 9.99 µM; in the data active means CPE inhibition above about 20%, passing the limit was not always enough; inconclusive means no clear call, values can overlap the other calls; tested in BHK-21 cells
S100A4 inh HTS: blocks human S100A4 binding to myosin IIA peptide. P26447. S100A4/TAMRA-MyoIIA peptide fluorescence polarization. inhibition, % at 10.7 µM. 0.14% of 360,000 active. AID 652163;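 active means mean inhibition of at least 70% across replicates, with every replicate also reaching that level; inconclusive means mean inhibition reaches 70% but some replicates fall short; inactive means mean inhibition below 70%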
Target sequence (P26447 whole entry, looked up): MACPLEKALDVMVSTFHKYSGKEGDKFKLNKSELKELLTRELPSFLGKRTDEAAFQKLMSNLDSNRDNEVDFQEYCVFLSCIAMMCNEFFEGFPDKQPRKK
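incubation = readout 5 min after mixing, signal stable up to 60 min | system = S100A4 monomer protein | buffer or medium = HEPES pH 7.2 with CaCl2, KCl, NaCl, DTT, Triton | benchmarks = neutral control DMSO, positive control TFP | also added = fluorescent myosin IIA peptide, 5 nM | compound dosing = one concentration per compound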
SIRT5 inh: blocks human SIRT5 desuccinylation of peptide. Q9NXA8. Purified SirT5, succinyl-peptide AMC, trypsin-coupled fluorescence. inhibition, % at 15 µM. 1.1% of 330,000 active. AID 652115; in the data active means inhibition above about 15%; inconclusive means no clear call, values can overlap the other calls
AF4-AF9 inh: MLL-AF4/AF9 protein interaction inhibition | inhibition, % at 10 µM | AlphaScreen, biotin-AF4 peptide binding to FLAG-AF9 | AID 651704 | P42568 | 0.47% of 350,000 active;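 active means every replicate reaching a set inhibition limit, whatever the replicate mean, cut at about 25% in these data; inconclusive means mean inhibition reaches that limit but some replicates miss it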
Target sequence (P42568 whole entry, looked up): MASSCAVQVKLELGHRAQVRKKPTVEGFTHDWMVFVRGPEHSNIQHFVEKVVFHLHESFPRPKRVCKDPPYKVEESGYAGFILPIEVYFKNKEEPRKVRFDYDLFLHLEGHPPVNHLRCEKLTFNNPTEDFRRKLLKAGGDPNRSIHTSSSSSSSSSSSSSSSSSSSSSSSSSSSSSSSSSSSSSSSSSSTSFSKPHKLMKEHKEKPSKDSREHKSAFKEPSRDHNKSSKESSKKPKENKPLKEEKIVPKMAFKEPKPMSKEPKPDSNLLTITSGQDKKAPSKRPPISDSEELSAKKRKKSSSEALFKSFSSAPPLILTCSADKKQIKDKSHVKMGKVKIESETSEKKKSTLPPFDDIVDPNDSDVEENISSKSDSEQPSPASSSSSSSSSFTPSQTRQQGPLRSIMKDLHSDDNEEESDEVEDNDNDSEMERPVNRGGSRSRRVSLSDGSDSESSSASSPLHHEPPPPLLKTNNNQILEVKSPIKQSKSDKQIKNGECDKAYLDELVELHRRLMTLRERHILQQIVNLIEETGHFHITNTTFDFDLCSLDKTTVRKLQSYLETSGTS
CaV13 FRET inh: Primary screen for inhibitors of IQ motif and Ca2+-dependent inactivation inhibitor domain binding in CACNA1D, Förster resonance energy transfer in living cells, …; HEK cells, CFP/YFP FRET ICDI-IQ, plate reader, 10 min; percent FRET-ratio fall versus neutral wells; inhibition, % at 12.3 µM; 0.098% of 340,000 active; AID 743397;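 active means mean replicate inhibition of at least 30% and at least 1% of replicates passing that level; inconclusive means only one of the two criteria is met; inactive means neither criterion is met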
Of the large screens only hits and unclear results are named; the others gave an inactive call; ! = a repeat was not active.

CCCNC(=O)Nc1ccc2c(c1)OC[C@H](C)N(C(=O)C1CC1)C[C@H](C)[C@@H](OC)CN(C)C2=O	S100A4 inh HTS 93 (no result: CaV13 FRET inh)
COc1ccc(NC(=O)Nc2ccc3c(c2)C(=O)N([C@@H](C)CO)C[C@@H](C)[C@@H](CN(C)Cc2ccncc2)O3)cc1	SIRT5 inh 27 (no result: CaV13 FRET inh)
CCCCCCn1c(=O)n2n(c1=O)[C@@H]1CN(S(=O)(=O)c3ccc(C)cc3)C[C@]1(O)[C@@H](OC(=O)NCc1ccccc1)C2	SIRT5 inh 20
Cc1noc(C)c1NC(=O)Nc1ccc2c(c1)CC(=O)N([C@H](C)CO)C[C@H](C)[C@@H](CN(C)C(=O)NC1CCCCC1)O2	none (no result: CaV13 FRET inh)
C[C@@H]1CN([C@H](C)CO)C(=O)c2cc(N(C)C)ccc2O[C@@H]1CN(C)Cc1ccncc1	none (no result: CaV13 FRET inh)
C[C@@H]1CN([C@@H](C)CO)C(=O)c2cc(NS(=O)(=O)c3cn(C)cn3)ccc2O[C@@H](C)CCCCO[C@H]1CN(C)Cc1ccccc1	none (no result: CaV13 FRET inh)
COCCNC(=O)C[C@H]1CC[C@@H]2[C@@H](COc3ccc(NC(=O)COC)cc3C(=O)N2C)O1	none (no result: CaV13 FRET inh)
COCC(=O)N1CC(=O)N2[C@H](C1)[C@H](c1ccc(C#CC3CC3)cc1)[C@@H]2CO	none (no result: CaV13 FRET inh)
COc1cc2[nH]c(=O)n(CCCCCC(=O)N3CCN(c4ccccn4)CC3)c(=O)c2cc1OC	SIRT5 inh 24 (no result: DENV2 CPE, AF4-AF9 inh)
O=C(c1ccccn1)N1CC[C@@H]2[C@@H](CO)Nc3ccc(-c4ccccc4F)cc3[C@@H]21	DENV2 CPE 21 (no result: SIRT5 inh, AF4-AF9 inh, CaV13 FRET inh)
O=c1c2sc3nc(N4CCOCC4)c4c(c3c2ncn1-c1ccccc1)CCCC4	none
C[C@@H]1CN([C@H](C)CO)C(=O)c2cccc(NC(=O)Nc3ccc(C(F)(F)F)cc3)c2O[C@H]1CN(C)S(=O)(=O)c1ccc(F)cc1	none (no result: CaV13 FRET inh)
Cc1ccc(NC(=O)c2sc(N)nc2-c2ccc([N+](=O)[O-])cc2)c(C)c1	AF4-AF9 inh 30
COc1cccc(-c2ccc([C@@H]3[C@H](CO)N4CCCCN(CC5CCOCC5)C[C@@H]34)cc2)c1	none (no result: CaV13 FRET inh)
Cc1c(Cl)c(C(=O)N2CCCCCC2)nn1C	none
Cc1cc(NS(=O)(=O)c2ccc(NC(=O)COc3ccc(Br)cc3)cc2)nc(C)n1	SIRT5 inh 33.0
CC1NC(=O)NC1CCCCC(=O)O (configuration not stated)	none (no result: DENV2 CPE, S100A4 inh HTS, SIRT5 inh, AF4-AF9 inh)
CC(C)(CNC(=O)c1cccc(S(=O)(=O)NCc2ccccc2)c1)N1CCOCC1	none
COc1ccc(-c2ccc3c(c2)[C@H]2[C@H](CCN2S(=O)(=O)c2ccc(OC)cc2)[C@H](CO)N3)cc1	DENV2 CPE 54 (no result: S100A4 inh HTS, SIRT5 inh, AF4-AF9 inh, CaV13 FRET inh)
C[C@@H]1CCCCO[C@H](CN(C)C(=O)Nc2ccc(C(F)(F)F)cc2)[C@@H](C)CN([C@H](C)CO)C(=O)c2cc(NC(=O)c3ccncc3)ccc2O1	DENV2 CPE 21.0!
Cc1cc(C=O)c(C)n1-c1cc(C(=O)O)cc(C(=O)O)c1	SIRT5 inh 20
C[C@@H]1CN([C@H](C)CO)C(=O)c2cc(NC(=O)Nc3ccc(C(F)(F)F)cc3)ccc2O[C@H]1CN(C)Cc1ccncc1	DENV2 CPE 33 (no result: CaV13 FRET inh)
Cc1ccc(N2CC(C(=O)Nc3ccc(S(=O)(=O)Nc4nccs4)cc3)CC2=O)cc1C (configuration not stated)	SIRT5 inh 18
CCC(=O)N1CC2(C1)[C@@H](c1ccccc1)[C@@H](CO)N2Cc1ccccc1F	DENV2 CPE 24 (no result: CaV13 FRET inh)
O=C(c1ccccc1)c1ccc2nc(-c3ccc(NC(=O)c4ccccc4F)cc3)[nH]c2c1	none (no result: DENV2 CPE, S100A4 inh HTS, SIRT5 inh, AF4-AF9 inh)
COCC#Cc1ccc2c(c1)O[C@H](CN(C)Cc1ccccc1)[C@@H](C)CN([C@H](C)CO)S2(=O)=O	DENV2 CPE 28.2 (no result: CaV13 FRET inh)
COCC#Cc1ccc2c(c1)O[C@@H](CN(C)Cc1ccccc1)[C@H](C)CN([C@H](C)CO)S2(=O)=O	DENV2 CPE 23.4 (no result: CaV13 FRET inh)
CCC(=O)N1CC2(C1)[C@@H](c1ccc(-c3ccccc3C)cc1)[C@@H](CO)N2C(C)=O	none (no result: CaV13 FRET inh)
C[C@@H]1CCCCO[C@@H](CN(C)Cc2ccccc2)[C@H](C)CN([C@H](C)CO)C(=O)c2cc(NC(=O)Nc3ccc(F)cc3)ccc2O1	DENV2 CPE 41 (no result: CaV13 FRET inh)
O=C(NCc1ccccc1)C1=C[C@@H](c2ccc3c(c2)OCO3)C[C@@H](OCc2ccc(CO)cc2)O1	DENV2 CPE 22!
CNC[C@H]1Oc2c(NC(=O)c3cc(C)nn3C)cccc2C(=O)N([C@@H](C)CO)C[C@@H]1C	none (no result: CaV13 FRET inh)
COc1ccccc1C#Cc1ccc2c(c1)[C@H]1[C@H](CCN1C(=O)c1ccc(F)cc1)[C@@H](CO)N2	DENV2 CPE 54, SIRT5 inh 18 (no result: CaV13 FRET inh)
CCOc1ccc(NC(=O)C2CC(=O)N(CCc3ccccc3)C2)cc1OC (configuration not stated)	DENV2 CPE 89
Cc1c(NC(=O)C(C)OC(=O)c2nc(Cl)ccc2Cl)c(=O)n(-c2ccccc2)n1C (configuration not stated)	none
O=C(Cc1cccc(C(F)(F)F)c1)Nc1ccccc1	none
COc1cccc(-c2ccc([C@@H]3[C@@H](CO)N4CCCCN(CC5CC5)C[C@H]34)cc2)c1	DENV2 CPE 42.6 (no result: CaV13 FRET inh)
C[C@@H]1CN([C@H](C)CO)C(=O)Cc2cc(NC(=O)C3CCCCC3)ccc2O[C@@H]1CN(C)C	none (no result: CaV13 FRET inh)
COc1ccc(C2CC(=O)C(C=NCCO)=C(O)C2)cc1 (configuration not stated)	SIRT5 inh 23.2
COc1ccccc1NC(=O)N1CCCCN2[C@H](C1)[C@@H](c1ccc(-c3cccc(C)c3)cc1)[C@@H]2CO	none (no result: CaV13 FRET inh)
CCC(=O)Nc1ccc2c(c1)C(=O)N(C)C[C@@H](OC)[C@H](C)CN(C(=O)c1cnccn1)[C@@H](C)CO2	none (no result: CaV13 FRET inh)
O=C(c1ccc2c(c1)OCO2)N1CC(=O)N2[C@@H](CO)[C@@H](c3ccc(C#CCC4CCCC4)cc3)[C@@H]2C1	none (no result: CaV13 FRET inh)
O=C(c1ccc([N+](=O)[O-])cc1)N1CCc2ccccc21	AF4-AF9 inh 47.0
Cc1ccc(Nc2nc(-c3ccc(O)c(O)c3)cs2)nc1	AF4-AF9 inh 42.2
COc1ccccc1C(CC(=O)c1ccccc1)CC(=O)c1ccccc1	none
COc1cc(/C=C2\SC(=Nc3ccc(Cl)c(C(=O)O)c3)NC2=O)c(Br)c(Br)c1O	SIRT5 inh 26
CC(=O)N1[C@H](CO)[C@@H](c2ccccc2)[C@H]1CN(CC(C)C)C(=O)c1ccccn1	none (no result: CaV13 FRET inh)
C[C@H](CO)N1C[C@H](C)[C@@H](CN(C)C(=O)Cc2cccnc2)Oc2ncc(C#Cc3ccccc3F)cc2C1=O	DENV2 CPE inconclusive (no result: CaV13 FRET inh)
C/C=C/c1ccc2c(c1)O[C@@H](CN(C)C(=O)c1ccc3c(c1)OCO3)[C@H](C)CN([C@@H](C)CO)S2(=O)=O	none (no result: CaV13 FRET inh)
COc1cccc(C(=O)Oc2ccc(/C=N/NC(=O)c3ccncc3)cc2OC)c1	SIRT5 inh 21.2
C=CCNC(=O)CNS(=O)(=O)c1ccc(F)cc1	SIRT5 inh 17.8
CC(OC(=O)c1ccc(NC(=O)CC#N)cc1)C(=O)NC(c1ccccc1)c1ccccc1 (configuration not stated)	SIRT5 inh 15.9

From PubChem BioAssay
